# Screening results as filed in PubChem BioAssay.
# TCR-CD3 inh – inhibitors of human TCR-CD3 interaction, primary screen, biochemical, fluorescence, TAMRA-labeled TCR probe. T-cell receptor (TCR). inhibition, % at 9.4 µM. 360,000 compounds, 0.37% hits; in the data active = inhibition above about 19%;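 also: recombinant mutant TCR 2C K166C tagged with TAMRA read by polarization; 0% = receptor in buffer alone and 100% = receptor with positive control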
# TDP2 absorb – human TDP2 enzyme inhibitors, primary screen, biochemical, epi absorbance, recombinant enzyme; Tyrosyl-DNA phosphodiesterase 2 (Homo sapiens), O95551; 370,000 compounds, 0.34% hits; inhibition, % at 12.8 µM; AID 720702, 2013; T5PNP hydrolysis, p-nitrophenol absorbance 415 nm;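 active = inhibition above the mean of all tested compounds plus 3 SD, set per campaign, cut at about 25% in these data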;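 also: 0% = DMSO with enzyme and 100% = buffer with substrate but no TDP2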
#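 Read-out basis: percent inhibition. System: recombinant human TDP2. Buffer or medium: Mg2+-containing Tris-HCl buffer, pH 7.5. Repeats: single replicate. Timing: reaction 2 h, 37 °C. Benchmarks: high control without enzyme, low control DMSO plus TDP2. Probe or stimulus: 5 mM T5PNP. Doses: 12.8 µM only. Measured by: epi absorbance of p-nitrophenol freed from T5PNP by hydrolysis.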
# SIAE inh – human SIAE inhibitors, primary screen, biochemical, fluorescence polarization, FP-Rh probe, 1536-well HTS | inhibition, % at 9.66 µM | 370,000 compounds, 0.69% hits | AID 1053197, 2014 | Sialate O-acetylesterase (Homo sapiens), Q9HAT2 | SIAE FP-Rh probe binding;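 active = inhibition above a cutoff: mean of compounds within the control limits plus 3 SD of those, cut at about 17% in these data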;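 also: 0% = plate median of compound wells and 100% = probe without SIAE protein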
# PAD4 FP inh – human PAD4 inhibitors, primary screen, biochemical, fluorescence polarization, 1536-well format | AID 485272, 2010 | 330,000 compounds, 0.41% hits | inhibition, % at 6.36 µM | recombinant PAD4, RCA probe fluorescence polarization;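 active = percent inhibition above a cutoff equal to the mean of all tested compounds plus 3 SD, cut at about 15% in these data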;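 also: 0% = PAD4 with RCA probe and DMSO and 100% = probe without PAD4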
# Apaf-1 inh – inhibitors of human Apaf-1 apoptosome, primary screen, biochemical, DEVD-Rh110 fluorescence, uHTS. Apoptotic protease-activating factor 1 (Homo sapiens), O14727. reconstituted apoptosome caspase-3 activity. inhibition, % at 20 µM. 330,000 compounds, 0.71% hits; active = inhibition of at least 40% at 20 µM;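 also: plate controls were DMSO wells for no effect and DEVD-CHO caspase inhibitor wells for full effect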
#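 Material: reconstituted apoptosome with Apaf-1, cytochrome c, caspase-9, procaspase-3, dATP / Buffer or medium: pH 7.5 Hepes buffer with CHAPS, BSA, DTT / Also added: cytochrome c with DEVD-Rh110 / Schedule: compound with Apaf-1, dATP, procaspase-3 30 min, then 50 min reaction, room temperature / Technique: rhodamine 110 fluorescence at Ex 480/Em 540 nm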
# GSTO1 inh – inhibitors of recombinant GSTO1, primary screen, counter-screen for RBBP9 inhibitor project, biochemical, fluorescence polarization; activity-based probe fluorescence polarization; inhibition, % at 5.96 µM; 300,000 compounds, 1.1% hits; AID 1974, 2009;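 active = inhibition above the campaign mean inhibition plus 3 SD, cut at about 35% in these data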;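 also: 0% = GSTO1-1 with DMSO and 100% = wells lacking GSTO1-1 enzyme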
# Apaf-1 inh conf – Apaf-1 inhibitors, single-dose retest, confirmation, biochemical, fluorescence, DEVD-Rh110, 20 µM; 1,800 compounds, 25% hits; shares compounds with Apaf-1 inh; AID 504614, 2011; inhibition, % at 20 µM; reconstituted apoptosome, caspase-3 DEVD-Rh110 fluorescence;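 active = mean inhibition of at least 40% at 20 µM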;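 also: plate controls were DMSO wells for no effect and DEVD-CHO caspase inhibitor control wells for full effect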
# Rh110 interf inh – Rh110 fluorescence interference by putative Apaf-1 inhibitors, confirmation, artefact control for Apaf-1 inhibitor project, biochemical, 20 µM; AID 504615, 2011; quenched caspase reaction; shares compounds with Apaf-1 inh; activation (fluorescence interference), % at 20 µM; 1,800 tested, under 10 active;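 active = signal rise of 40% or more at 20 µM, treated as a fluorescence artifact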
# Fluor interf inh – fluorescence interference of Apaf-1 inhibitor hits, dose response, artefact control for Apaf-1 inhibitor project. shares compounds with Apaf-1 inh. fluorescence interference counterscreen, Apaf-1 assay format. IC50, µM. 460 tested, under 10 active; call rule not given here
# Active calls of the source: *; . = no result shown. Rows were chosen to be rich in hits. Some 2.4% of all compounds tested hit in one or more screens of this group.
SMILES,TCR-CD3 inh,TDP2 absorb,SIAE inh,PAD4 FP inh,Apaf-1 inh,GSTO1 inh,Apaf-1 inh conf,Rh110 interf inh,others
COc1ccccc1OCCNC(=O)c1cccc(S(=O)(=O)N2CCN(Cc3ccccc3)CC2)c1,1,6,-1,-1,67*,.,49*,4,Fluor interf inh=>100
CCn1c(C)nnc1SCC(=O)Nc1ccc2c(c1)OCCO2,5,0,8,0,-2,3,.,.,
CCN1C(=O)CC(c2ccccc2)N(C2CCCC2)c2nc(Nc3ccc(C(=O)NC4CCN(C)CC4)cc3OC)ncc21 (stereo not given),.,.,.,0,70*,.,23,7,
COc1ccc(Cn2c(N)c(C#N)c3nc4ccccc4nc32)cc1OC,2,9,-5,-19,86*,11,10,11,
CCC(C)(C)NC(=O)Cn1c(=O)oc2cc(S(=O)(=O)N3CC(C)CC(C)C3)ccc21 (stereo not given),7,-9,-1,0,-5,2,.,.,
c1ccc2c(C[C@@H]3CNCCN3CCCCC3CCCCC3)cccc2c1,-1,-9,2,1,71*,.,34,19,
COC(CNC(=O)c1ccc2c3c(onc13)-c1ccccc1C2=O)OC,-62,4,-13,-10,73*,34,57*,10,Fluor interf inh=>100
CCOC(=O)c1c2ccc(OCC(=O)NN)cc2n2ccccc12,2,4,6,-2,42*,40*,53*,0,Fluor interf inh=>100
Cc1noc(C)c1CS(=O)(=O)Cc1ccc(Cl)cc1,3,-1,-5,-2,-7,3,.,.,
COC(=O)c1cc(N=Cc2c(O)c3ccccc3oc2=O)cc(C(=O)OC)c1,.,.,.,0,2,-8,.,.,
O=C(CSc1nnc(NC2CCCCC2)s1)Nc1ccc2c(c1)C(=O)c1ccccc1C2=O,3,-10,5,3,16,10,.,.,
Cc1ccc2oc(-c3ccccc3C(=O)O)cc(=O)c2c1,-3,8,1,2,-11,-3,.,.,
CN1CCN(CCCN2c3ccccc3Sc3ccc(C(F)(F)F)cc32)CC1,2,-1,4,-3,54*,2,11,8,
Nc1nnn(CC(=O)N/N=C/c2ccncc2)n1,-3,-6,-4,1,-12,-7,.,.,
CS(=O)(=O)c1nc(-c2ccc(Br)cc2)cc(-c2ccccc2)c1C#N,6,-3,-5,-10,47*,-7,59*,4,Fluor interf inh=>100
O=C(O)c1ccc(NC2=C(N3CCOCC3)C(=O)c3ccccc3C2=O)cc1,6,22,0,-17,68*,46*,51*,-1,Fluor interf inh=>100
Cc1cc(N2CCCC2)ccc1NC(=O)COc1ccccc1,-5,-3,4,.,52*,.,19,-2,
O=C(CNc1cccc2ccccc12)N/N=C/c1ccccn1,3,7,16,-3,48*,23,15,3,
CCOC(=O)C1CCN(C(=S)Nc2ccc(S(N)(=O)=O)cc2)CC1,-1,0,3,1,-2,-1,.,.,
COc1ccccc1/C=N/NC(=O)c1c(-c2ccccc2)noc1C,-1,-7,-1,4,4,8,.,.,
COc1ccc(OCc2cc(C(=O)N3CCCC(OC)C3)no2)c2ccccc12 (stereo not given),-3,-7,7,-6,11,4,.,.,
